Results: PMC9306447 (Clinical Cancer Research, 2022)
Where “and” joins values, the source holds several entries; their conditions need not be identical. Equal entries are not always repeated. Where two headings read alike, the source gives them in different places.

How the values were obtained:
[1] = tested on: ALK(+) NSCLC with brain metastases; settings: across all four arms of ASCEND-7; cited from earlier work
[2] = tested on: ALK(+) NSCLC brain metastases; settings: ASCEND-1, cited from earlier work
[3] = Fraction unbound in brain tumor tissue by equilibrium dialysis; format: in vitro ADME, human; settings: for Fraction unbound EN: enhancing tumor tissue; for Fraction unbound NE: nonenhancing tumor tissue
Method in brief: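 Patients with brain metastasis or recurrent glioblastoma took the test compound orally for 10 days: 750 mg/day fasted or 450 mg/day with food. Tumor was resected 2 to 4, 6 to 8 or 23 to 25 h after the 10th dose. Regions were gadolinium-enhancing or, for glioblastoma, also nonenhancing, defined by preoperative MRI and intraoperative neuronavigation. Fraction unbound was measured by equilibrium dialysis, with total drug by LC-MS/MS.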

[4] = tested on: FAK; settings: read-out: biochemical IC50; cited from earlier work
[5] = Ceritinib concentrations in brain tumor and CSF and extent of CNS penetration; format: in vivo, human; settings: for Total drug tumor conc. EN / Unbound drug tumor conc. EN: enhancing tumor; for Total drug tumor conc. NE / Unbound drug tumor conc. NE: nonenhancing tumor
[6] = Clinical safety, adverse events graded by CTCAE; format: in vivo, human; settings: 10 patients
[7] = tested on: human plasma proteins; assay: Fraction unbound in plasma by equilibrium dialysis; format: in vitro ADME; settings: patient plasma; median and range
Method in brief: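 Patient plasma came from subjects dosed orally with the test compound for 10 days (750 mg/day fasted or 450 mg/day fed). Blood was sampled on day 9 and intraoperatively, centrifuged at 4°C, 1,500 g for 10 min, and the plasma stored at −80°C. Fraction unbound was measured by equilibrium dialysis; unbound concentration is total concentration (LC-MS/MS) times fraction unbound.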

[8] = daily dose; cited from earlier work
[9] = tested on: IGF1R; settings: read-out: biochemical IC50; cited from earlier work
[10] = Steady-state plasma PK of total and unbound ceritinib; format: in vivo, human; settings: for Css,max / Tss,max: plasma
[11] = individual patients 7, 9, 13 (resection 6–8 h)
[12] = individual patients 8, 14 (resection 23–25 h)
[13] = median (range given) of patients
[14] = mean of patients, all time points
[15] = median of patients, all time points
[16] = individual patients 7, 9, 13, 6–8 h after 10th dose, 450 mg/day
[17] = individual patients 8, 14, 23–25 h after 10th dose, 450 mg/day
[18] = individual patients 5, 11, 2–4 h after 10th dose, 450 mg/day
[19] = total ceritinib, arithmetic mean of 10 patients (750 or 450 mg/day)
[20] = total ceritinib, geometric mean of 10 patients (750 or 450 mg/day)
[21] = unbound ceritinib, arithmetic mean of 10 patients (750 or 450 mg/day)
[22] = unbound ceritinib, geometric mean of 10 patients (750 or 450 mg/day)

SMILES: Cc1cc(Nc2ncc(Cl)c(Nc3ccccc3S(=O)(=O)C(C)C)n2)c(OC(C)C)cc1C1CCNCC1 [ceritinib, 5-chloro-N2-(2-isopropoxy-5-methyl-4-(piperidin-4-yl)phenyl)-N4-(2-(isopropylsufonyl)phenyl)pyrimidine-2,4-diamine]
- disease control rate (DCR), intracranial [1]: High disease control rate
- intracranial disease control rate ([2]; ALKi-naïve patients (15/19)): 78.9%
- intracranial disease control rate ([2]; ALKi-pretreated patients (49/75)): 65.3%
- Fraction unbound EN ([3]; individual patients 1, 2, 3, 5, 11 (resection 2–4 h)): 1.618% and 0.039% and 0.047% and 0.056%
- Fraction unbound EN [3, 11]: 0.006% and 0.153% and 0.030%
- Fraction unbound EN [3, 12]: 0.298% and 0.144%
- Fraction unbound EN [3, 13]: 0.006%–1.6% and 0.051%
- Fraction unbound NE ([3]; individual patients 5, 11 (resection 2–4 h)): 0.045% and 0.006%
- Fraction unbound NE [3, 11]: 0.006% and 0.163% and 0.030%
- Fraction unbound NE [3, 12]: 0.090% and 0.213%
- Fraction unbound NE [3, 13]: 0.045% and 0.006%–0.21%
- fraction unbound in the tumor relative to the median value ([3]; patient 1, breast cancer brain metastasis): approximately 30 fold
- IC50 [4]: 0.03 µM
- CSF concentration ([5]; individual patient 14, 23–25 h after 10th dose, 450 mg/day): 0.015 µM
- CSF concentration ([5]; individual patients 7, 13, 6–8 h after 10th dose, 450 mg/day): 0.003 µM and 0.015 µM
- CSF concentration [5, 14]: 0.022 µM
- CSF concentration [5, 15]: 0.012 µM
- Total drug tumor conc. EN [5, 16]: 17.770 nmol/mg and 28.484 nmol/mg and 58.893 nmol/mg
- Unbound drug tumor conc. EN [5, 16]: 0.001 nmol/mg and 0.043 nmol/mg and 0.018 nmol/mg
- Total drug tumor conc. EN [5, 17]: 18.340 nmol/mg and 43.715 nmol/mg
- Unbound drug tumor conc. EN [5, 17]: 0.055 nmol/mg and 0.063 nmol/mg
- Total drug tumor conc. EN [5, 14]: 46.954 nmol/mg
- Unbound drug tumor conc. EN [5, 14]: 0.117 nmol/mg
- Total drug tumor conc. EN [5, 15]: 36.100 nmol/mg
- Unbound drug tumor conc. EN [5, 15]: 0.048 nmol/mg
- unbound concentration in enhancing tumor ([5]; median): 48 nM
- unbound concentration in nonenhancing tumor ([5]; median): 6 nM
- Total drug tumor conc. NE [5, 18]: 36.351 nmol/mg and 1.259 nmol/mg
- Unbound drug tumor conc. NE [5, 18]: 0.017 nmol/mg and BLQ
- Total drug tumor conc. NE [5, 14]: 9.674 nmol/mg
- Unbound drug tumor conc. NE [5, 14]: 0.008 nmol/mg
- Total drug tumor conc. NE [5, 15]: 2.771 nmol/mg
- Unbound drug tumor conc. NE [5, 15]: 0.006 nmol/mg
- tolerability of presurgical ceritinib ([6]; 10-day presurgical course): well tolerated
- severity of toxicities at least possibly related to ceritinib ([6]; CTCAE 4.0): minor (CTCAE 4.0 grades 1 and 2)
- fraction unbound in human plasma [7]: 1.4% and 0.6%–2.6%
- maximally tolerated dose (MTD) [8]: 750 mg
- IC50 [9]: 0.008 µM
- Css,max [10, 19]: 1279 nM
- Tss,max [10, 19]: 6.1 h
- Css,max [10, 20]: 1230 nM
- Tss,max [10, 20]: 5.9 h
- CL/F [10, 19]: 42.5 L/h
- fluctuation between steady-state peak and trough plasma concentrations ([10]; total ceritinib, geometric mean): 1.4 fold
- CL/F ([10]; total ceritinib, individual patients 1-3 (brain metastases), 750 mg/day fasted): 29.8 L/h and 66.9 L/h and 54.6 L/h
- CL/F ([10]; total ceritinib, individual patients 5-14 (glioblastoma), 450 mg/day with food): 35.9 L/h and 39.8 L/h and 34.1 L/h and 34.7 L/h and 40.8 L/h and 37.8 L/h and 50.1 L/h
- Css,max [10, 21]: 19 nM
- Tss,max [10, 21]: 9.3 h
- Css,max [10, 22]: 15 nM
- Tss,max [10, 22]: 7.0 h
